Assay [1] has as its target T1, Epidermal growth factor receptor (Homo sapiens, UniProt P00533). Briefly: Inhibition of erbB-1 receptor tyrosine kinase from A431 human epidermoid carcinoma cells. It is filed as cell-based, A-431. The method in brief: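 Full-length erbB-1 purified from A431 cell lysate by anti-EGF-receptor antibody affinity resin and eluted with EGF. Run at 25 °C for 10 min, stopped with TCA, precipitate counted by scintillation.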

Assay [2] has as its target Receptor tyrosine-protein kinase erbB-2 (Homo sapiens, UniProt P04626). Briefly: Inhibition of human erbB-2 receptor tyrosine kinase.
Assay [3] concerns the target Fibroblast growth factor receptor (Homo sapiens) (UniProt P22607+P11362+P22455+P21802). Kind of assay: Inhibition of human fibroblast growth factor receptor (FGF) at 50 uM (no effect). The assay is classed as protein assay.
Assay [4] addresses Insulin receptor (Homo sapiens) (UniProt P06213). Kind of assay: Inhibition of human insulin receptor tyrosine kinase at 50 uM (no effect).
Assay [5] deals with Platelet-derived growth factor receptor beta (Homo sapiens) (UniProt P09619). Briefly: Inhibition of human Platelet-derived growth factor receptor at 50 uM (no effect).
Sequence of Platelet-derived growth factor receptor beta (Homo sapiens) (P09619 whole entry): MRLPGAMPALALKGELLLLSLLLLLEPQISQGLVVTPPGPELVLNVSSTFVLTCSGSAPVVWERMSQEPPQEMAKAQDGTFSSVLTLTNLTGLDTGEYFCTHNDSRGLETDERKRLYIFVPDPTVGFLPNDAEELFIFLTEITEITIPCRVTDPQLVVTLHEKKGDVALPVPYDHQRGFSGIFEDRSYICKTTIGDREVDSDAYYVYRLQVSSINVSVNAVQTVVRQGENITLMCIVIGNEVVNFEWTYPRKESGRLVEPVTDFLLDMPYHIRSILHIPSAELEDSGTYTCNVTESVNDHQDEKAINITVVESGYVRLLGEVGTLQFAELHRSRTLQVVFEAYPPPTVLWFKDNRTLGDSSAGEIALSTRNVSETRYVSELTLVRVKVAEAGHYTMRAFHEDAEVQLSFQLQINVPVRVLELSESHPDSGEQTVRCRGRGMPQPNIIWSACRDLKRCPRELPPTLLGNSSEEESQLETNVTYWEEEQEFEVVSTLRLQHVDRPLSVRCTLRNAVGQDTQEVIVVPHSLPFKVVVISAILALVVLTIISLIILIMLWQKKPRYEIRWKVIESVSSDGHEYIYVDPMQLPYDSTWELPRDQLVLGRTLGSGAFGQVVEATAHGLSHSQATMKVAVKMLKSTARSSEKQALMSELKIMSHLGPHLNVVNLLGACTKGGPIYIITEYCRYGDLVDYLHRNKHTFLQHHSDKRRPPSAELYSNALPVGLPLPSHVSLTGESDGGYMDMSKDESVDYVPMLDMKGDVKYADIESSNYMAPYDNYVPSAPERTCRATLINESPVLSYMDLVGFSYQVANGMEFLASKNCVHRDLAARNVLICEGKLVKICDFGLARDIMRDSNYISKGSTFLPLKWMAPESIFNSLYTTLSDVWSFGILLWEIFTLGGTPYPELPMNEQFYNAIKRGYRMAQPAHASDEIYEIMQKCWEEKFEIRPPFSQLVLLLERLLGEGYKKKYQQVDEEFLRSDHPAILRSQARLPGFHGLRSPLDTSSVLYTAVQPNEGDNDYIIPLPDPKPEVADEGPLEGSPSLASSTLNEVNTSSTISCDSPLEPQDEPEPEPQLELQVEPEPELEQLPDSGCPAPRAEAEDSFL
The nature of assay [6]: Affinity for mouse cyclic-AMP dependent Ser/Thr Kinase.
For assay [7], the target named is T1, Epidermal growth factor receptor. Briefly: Inhibition of human erbB-1 receptor tyrosine kinase activity at 5 uM. The method, boiled down: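 A431-derived full-length erbB-1 was preincubated with 5 µM nucleoside without ATP, then assayed with 10 µM [32P]ATP and poly(Glu,Tyr) at 25 °C for 10 min; a TCA-precipitate count gave the read-out. Reversibility was tested by treating with 1 mM dithiothreitol.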

For assay [8] the target is unchanged. Briefly: (§1) Rate constant for inactivation of erbB-1 receptor of A431 human epidermoid carcinoma cells. It is filed as cell-based, A-431. The method, boiled down: (§2)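 A431 full-length erbB-1 preincubated with 0.1–25 µM nucleoside in kinase buffer lacking ATP for 1, 5, 15 or 30 min. 10 µM [32P]ATP then started a 10 min, 25 °C poly(Glu,Tyr) phosphorylation. Activity as % of control on semilog plots gave pseudo-first-order constants, fitted hyperbolically against concentration. Run in duplicate.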

Assay [9] has the same target. Briefly: Saturation rate constant for complex formation with human erbB-1 receptor. The method, boiled down:
as §2

The target is the same in assay [10]. The description is as §1. The assay is classed as cell-based. The note with it: A-431. The method in brief: as §2
Assay [11] shares this target. Briefly: Second order rate constant for inactivation of erbB-1 receptor of A431 human epidermoid carcinoma cells. It is filed as cell-based. Particulars: A-431. The method in brief:
as §2

The target is the same in assay [12]. Kind of assay: Half life for inactivation of erbB-1 receptor. The method, boiled down:
as §2

Sequence of Insulin receptor (Homo sapiens) (P06213 28-758 limits assumed): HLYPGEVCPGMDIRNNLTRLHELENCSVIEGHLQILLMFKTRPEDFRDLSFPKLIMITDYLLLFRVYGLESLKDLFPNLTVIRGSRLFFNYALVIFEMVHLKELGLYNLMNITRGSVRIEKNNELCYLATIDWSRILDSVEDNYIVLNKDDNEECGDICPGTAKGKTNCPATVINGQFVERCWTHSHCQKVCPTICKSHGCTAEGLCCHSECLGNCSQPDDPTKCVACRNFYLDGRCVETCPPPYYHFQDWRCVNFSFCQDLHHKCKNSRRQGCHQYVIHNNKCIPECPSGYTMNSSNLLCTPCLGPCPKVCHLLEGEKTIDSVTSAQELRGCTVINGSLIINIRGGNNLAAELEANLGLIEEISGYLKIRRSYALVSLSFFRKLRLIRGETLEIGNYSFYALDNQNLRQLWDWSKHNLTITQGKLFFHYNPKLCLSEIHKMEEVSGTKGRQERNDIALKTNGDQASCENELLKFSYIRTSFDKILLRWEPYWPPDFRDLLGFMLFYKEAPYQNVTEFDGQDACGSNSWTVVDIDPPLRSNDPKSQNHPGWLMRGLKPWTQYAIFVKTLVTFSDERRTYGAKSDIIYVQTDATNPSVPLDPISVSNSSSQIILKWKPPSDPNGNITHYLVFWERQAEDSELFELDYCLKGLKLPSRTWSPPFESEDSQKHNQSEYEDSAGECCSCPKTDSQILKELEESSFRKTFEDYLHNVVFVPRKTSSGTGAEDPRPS
Sequence of Insulin receptor (Homo sapiens) (P06213 763-1382 limits assumed): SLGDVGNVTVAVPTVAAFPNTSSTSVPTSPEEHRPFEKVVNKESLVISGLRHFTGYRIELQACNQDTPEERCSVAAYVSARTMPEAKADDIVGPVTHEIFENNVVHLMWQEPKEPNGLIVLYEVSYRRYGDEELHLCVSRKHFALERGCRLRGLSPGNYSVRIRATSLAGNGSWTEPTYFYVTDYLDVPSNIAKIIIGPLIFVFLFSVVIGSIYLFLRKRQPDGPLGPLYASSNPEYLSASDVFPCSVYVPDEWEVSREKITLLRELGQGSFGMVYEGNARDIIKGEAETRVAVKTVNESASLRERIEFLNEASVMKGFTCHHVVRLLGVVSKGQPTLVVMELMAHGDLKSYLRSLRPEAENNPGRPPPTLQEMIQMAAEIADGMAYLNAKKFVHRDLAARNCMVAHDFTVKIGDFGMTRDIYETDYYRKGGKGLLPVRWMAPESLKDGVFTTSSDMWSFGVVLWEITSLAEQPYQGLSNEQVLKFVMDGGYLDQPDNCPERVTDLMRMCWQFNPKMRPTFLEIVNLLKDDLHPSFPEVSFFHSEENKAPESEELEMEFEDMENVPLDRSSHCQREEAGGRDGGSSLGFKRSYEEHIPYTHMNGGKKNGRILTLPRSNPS
Sequence of Receptor tyrosine-protein kinase erbB-2 (P04626 whole entry): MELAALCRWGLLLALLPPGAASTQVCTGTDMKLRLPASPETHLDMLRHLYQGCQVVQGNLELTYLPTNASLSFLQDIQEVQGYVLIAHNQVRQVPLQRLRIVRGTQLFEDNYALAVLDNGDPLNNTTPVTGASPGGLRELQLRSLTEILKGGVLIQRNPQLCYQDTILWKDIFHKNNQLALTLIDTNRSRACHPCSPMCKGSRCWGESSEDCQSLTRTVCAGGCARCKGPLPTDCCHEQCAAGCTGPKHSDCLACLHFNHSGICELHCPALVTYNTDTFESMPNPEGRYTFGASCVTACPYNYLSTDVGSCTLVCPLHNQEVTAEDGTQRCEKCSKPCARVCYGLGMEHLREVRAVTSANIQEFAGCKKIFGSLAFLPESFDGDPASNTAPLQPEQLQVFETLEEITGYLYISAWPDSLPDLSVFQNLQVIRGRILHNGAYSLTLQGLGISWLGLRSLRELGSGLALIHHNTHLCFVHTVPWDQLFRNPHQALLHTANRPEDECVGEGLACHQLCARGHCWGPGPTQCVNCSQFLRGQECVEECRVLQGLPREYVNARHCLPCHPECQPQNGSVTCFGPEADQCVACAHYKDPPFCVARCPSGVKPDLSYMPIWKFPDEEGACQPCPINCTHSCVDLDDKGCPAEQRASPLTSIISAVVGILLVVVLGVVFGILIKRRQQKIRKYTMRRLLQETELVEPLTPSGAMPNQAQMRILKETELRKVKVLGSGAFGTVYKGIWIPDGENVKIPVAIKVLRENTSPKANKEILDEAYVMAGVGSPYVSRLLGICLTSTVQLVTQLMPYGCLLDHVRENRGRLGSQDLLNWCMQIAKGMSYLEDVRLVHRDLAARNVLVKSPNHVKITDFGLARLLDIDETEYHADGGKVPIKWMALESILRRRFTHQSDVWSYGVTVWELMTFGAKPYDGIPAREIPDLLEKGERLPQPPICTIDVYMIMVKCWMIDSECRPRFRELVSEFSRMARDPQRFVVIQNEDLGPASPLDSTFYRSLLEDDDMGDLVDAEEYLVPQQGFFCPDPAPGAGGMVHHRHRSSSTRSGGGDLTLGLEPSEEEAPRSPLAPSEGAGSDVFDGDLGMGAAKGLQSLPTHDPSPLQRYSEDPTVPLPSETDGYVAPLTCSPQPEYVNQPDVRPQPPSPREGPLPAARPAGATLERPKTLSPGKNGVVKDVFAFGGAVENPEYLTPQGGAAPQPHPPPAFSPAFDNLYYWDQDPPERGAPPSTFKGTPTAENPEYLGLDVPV

`Nc1ncnc2c1ncn2[C@@H]1O[C@H](CO)[C@@H](O)[C@H]1O` [ADENOSINE]: the IC50 (in general, the concentration needed to halve the response being measured) is 195 µM in assay [1] and approximately 1600 µM in [2]. Besides, the Concentration in assay [3], in [4] and in [5] was 50 µM throughout. Further, the Kd (commonly the constant that tells how readily two partners part at equilibrium) in assay [6] worked out at 35 µM.
Take `Nc1ncnc2c1ncn2[C@@H]1O[C@H](COP(=O)(O)OP(=O)(O)OP(=O)(O)O)[C@@H](O)[C@H]1O` [ADENOSINE TRIPHOSPHATE]: the Kd in assay [6] was 10 µM.
For `Nc1ncnc2c1ncn2[C@@H]1O[C@H](CO)[C@@H](O)[C@H]1S`, the inhibition (commonly the share of the control response that was lost under treatment) in assay [7] worked out at 70%. In [8], this molecule displayed a Kd of 1 µM. Also, the KS in [9] came out at 1 µM. In assay [10], this molecule came in with a kmax of 0.0023 s⁻¹. The same molecule came in with a kmax/KS in [11] of 2000 M⁻¹ s⁻¹. This molecule also gave an IC50 in [2] of 45 µM. Also, the Concentration in assay [3], in assay [4] and in assay [5] was 50 µM throughout. Further, in assay [12], the T1/2 came out at 5 min.
In [6], `Nc1ncnc2c1ncn2[C@@H]1O[C@H](COP(=O)(O)OP(=O)(O)O)[C@@H](O)[C@H]1O` [ADENOSINE DIPHOSPHATE] yielded a dissociation constant (Kd) of 10 µM.
